Here are results for 113 molecules from PubChem BioAssay AID2178 (The Scripps Research Institute Molecular Screening Center, 2009).

The campaign covered roughly 2,400 compounds. Fewer than 10 were called active. The list is a sample of the results. Values without a mark were called inactive.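 How the source made its calls: active means average inhibition across replicates above the hit cutoff set in the earlier primary screen; inactive means the rest.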

Sequence of Procathepsin L (Homo sapiens) (P07711 whole entry, looked up): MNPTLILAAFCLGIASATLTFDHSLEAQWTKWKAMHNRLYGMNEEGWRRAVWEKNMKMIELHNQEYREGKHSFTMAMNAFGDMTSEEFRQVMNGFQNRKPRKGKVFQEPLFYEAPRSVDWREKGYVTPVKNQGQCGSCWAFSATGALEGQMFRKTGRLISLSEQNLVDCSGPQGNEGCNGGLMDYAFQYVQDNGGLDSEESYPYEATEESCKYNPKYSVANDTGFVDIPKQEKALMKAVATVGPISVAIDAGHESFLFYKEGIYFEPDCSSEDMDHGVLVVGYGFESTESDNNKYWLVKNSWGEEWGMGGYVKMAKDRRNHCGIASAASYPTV

The target of the experiment is Procathepsin L (Homo sapiens) (UniProt P07711). Put plainly: CTSL1 protease inhibition confirmation – biochemical, QFRET, triplicate, counter-screen for PFM18AAP inhibitor project (AID 2178).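 Further: 0% = median of test compound wells and 100% = Z-Phe-Ala-diazomethylketone 1 µM.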 Conditions: purified cathepsin L1, Z-Leu-Arg-MCA fluorescence; at 5.96 µM; hits give high values. The procedure, abridged:
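System: Purified cathepsin L1 | Amount: Enzyme 1.5 µg/mL before substrate addition | Also added: Z-Leu-Arg-MCA fluorogenic substrate | Incubation: Enzyme-compound preincubation 30 min, substrate reaction 90 min, 25 °C | Technique: MCA fluorescence measured at substrate addition and at 90 min | Measure: Percent inhibition from fluorescence change | Replicates: Triplicate wells per compound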
(In general: Counterscreens check selectivity or assay interference.)
Take `CCN(CC)c1ccc(NC(=O)CCc2nnc3ccc(N4CCCCC4)nn23)c(C)c1`: the inhibition was 1.25%.

As to `c1ccc2sc(NN=C3CCCC3)nc2c1`, the inhibition was 0.11%.

With `Cc1ccc(S(=O)(=O)N/N=C\c2cc3c(cc2[N+](=O)[O-])OCO3)cc1`, the inhibition was -3.66%.

For `Cc1csc(NC(=O)NC2(C(F)(F)F)Oc3ccccc3O2)n1`, the inhibition was -4.56%.

`Cn1c(SCC(=O)N/N=C/c2ccc(O)c(O)c2)nc2ccccc21`: the inhibition was -2.42%.

Take `O=C(O)CCn1c(O)c(C=C2N=c3ccccc3=N2)sc1=S`: the inhibition was 2.67%.

On to `NC(=O)c1c(NC(=O)CSc2nnc(-c3ccco3)n2N)sc2c1CCCC2`, for which the inhibition is -6.97%.

Regarding `O=C(Nn1cnnc1)c1cc(Cl)ccc1Cl`, the inhibition is -2.58%.

As for `CC(C)C1N=C2c3ccccc3N=C(SCC(=O)c3ccc(O)c(O)c3)N2C1=O` (stereo not drawn), the inhibition is 6.47%.

In the case of `COc1ccc(OCc2nnc3n2N=C(c2ccccc2)C(CC(=O)O)S3)cc1` (stereo not drawn), the inhibition was 0.71%.

With `Cc1ccc(C)c(NC(=O)NNC(=O)c2ccc3ccccc3c2O)c1`, the inhibition is -3.43%.

For the molecule `CNC(=S)NNC(=O)c1ccc(N(C)C)cc1`, the inhibition was 3.16%.

For the molecule `CCN(CC)c1ccc(/C=N/Nc2nc(C)cc(C)n2)c(O)c1`, the inhibition was 4.21%.

With `COc1ccc(OCc2n[nH]c(=S)n2N)cc1`, the inhibition was -6.49%.

As to `Cc1cc(C)nc(Nc2ncn[nH]2)n1`, the inhibition was -0.26%.

In the case of `O=C(Oc1ccc(Br)cc1C(=S)N1CCOCC1)c1cccc([N+](=O)[O-])c1`, the inhibition is -0.38%.

Turning to `Cc1ccc(-c2ccc(/C=C(\C#N)C(N)=S)o2)c([N+](=O)[O-])c1`, the inhibition is -0.99%.

Take `O=C(CN1CCN(c2ccc(O)cc2)CC1)Nc1ccc(-c2ccccc2)cc1`: the inhibition is -1.37%.

On to `Oc1ccc(/C=N/Nc2ccc(C(F)(F)F)cn2)cc1O`, for which the inhibition was -2.87%.

On to `CCCc1nc2ccccc2c(=O)n1/N=C/c1ccc(O)c(O)c1`, for which the inhibition was -0.21%.

As for `Cc1cc(C)nc(NNC2=CC(=O)CC(C)(C)C2)n1`, the inhibition was -3.35%.

Consider `CCN(CC)c1ccc2oc(=O)c(C)nc2c1`, for which the inhibition is -1.42%.

As to `COc1c(O)ccc2c1CN1CCc3cc4c(cc3C1C2)OCO4` (stereo not drawn), the inhibition was -3.11%.

For `CC(C)(C)c1nnc(N/N=C/c2ccc(O)cc2)n(N)c1=O`, the inhibition was -5.72%.

For the molecule `Oc1ccc(/C=N/NC2=NCCCCC2)c(O)c1`, the inhibition was 1.65%.

For `CC(C)(C)C(=O)OCc1nc(-c2ccc(O)c(O)c2)cs1`, the inhibition was -4.53%.

For the molecule `NC(=S)N/N=C/c1coc2cc(Cl)ccc2c1=O`, the inhibition was 1.96%.

With `CCn1ccnc1CNC(=O)CC1C(=O)NCCN1Cc1ccc(F)cc1Cl` (stereo not drawn), the inhibition was -3.42%.

Take `COc1cc(/C=N/NC(=S)Nc2cccnc2)cc(OC)c1O`: the inhibition is -3.45%.

`Cn1c(=O)[nH]c(=O)c2c1[nH]c(=S)n2Cc1ccccc1`: the inhibition was -1.96%.

As for `CC1CCN(C(=O)c2ccc3c(c2)NC(=O)CN3)CC1`, the inhibition was -3.71%.

With `O=C(O)c1cccc(NC(=S)N/N=C/c2c[nH]c3ccccc23)c1`, the inhibition was -2.87%.

As to `O=C(Nc1cccc([N+](=O)[O-])c1)Nn1cnnc1`, the inhibition is -5.02%.

Consider `COc1cc(/C=N\Nc2ccc([N+](=O)[O-])cn2)ccc1OCC(=O)O`, for which the inhibition is 6.51%.

`CC(C)c1ccc(NC(=S)NNc2ccc(Cl)c(C(=O)O)c2)cc1`: the inhibition was -5.45%.

`Cc1nc2ccc(S(=O)(=O)NCC(=O)O)cc2s1`: the inhibition is -0.46%.

Regarding `O=C(CSc1ncn[nH]1)Nc1ccnc2ccccc12`, the inhibition was -0.72%.

Consider `CCOc1cccc(/C=N/NC(=S)NCCN2CCOCC2)c1O`, for which the inhibition was 3.05%.

With `CCOc1ccc(C2C3=C(CCCC3=O)N(CC(=O)O)C3=C2C(=O)CCC3)cc1`, the inhibition is 0.31%.

`COc1cc(/C=C2/C(=O)NN(c3cccc(Cl)c3)C2=O)cc(Br)c1O`: the inhibition is -3.26%.

As for `O=C(CO/N=C/c1ccccc1O)NNC(=O)c1ccccc1Cl`, the inhibition was -40.2%.

With `COc1ccc2c(c1)C(C)=CC(C)(C)N2C(=O)Nc1ccccc1`, the inhibition was 0.44%.

Turning to `Oc1ccc(N2CCN(C(=S)NCc3ccccc3)CC2)cc1`, the inhibition is 0.35%.

Regarding `Cc1ccc2nc(-c3cccc(Br)c3)cc(C(=O)Nn3cnnc3)c2c1`, the inhibition is -9.17%.

As to `CN(C)c1ccc(C(CC(=O)O)C(=O)O)cc1` (stereo not drawn), the inhibition is -7.14%.

With `CC(OC(=O)c1ccc2noc(-c3ccccc3)c2c1)C(N)=O` (stereo not drawn), the inhibition was 2.03%.

For `NC(=O)C1CCN(C(=O)/C(=C/c2ccco2)NC(=O)c2ccccc2)CC1`, the inhibition is -6.56%.

For the molecule `Cc1cccc(NC(=O)c2sc3nc(N4CCOCC4)c4c(c3c2N)CCCC4)c1`, the inhibition is -1.63%.

In the case of `CSc1n[nH]c(=S)n1N`, the inhibition was -0.69%.

On to `CC(C)(C)NC(=O)C(c1ccncc1)N(C(=O)CNC(=O)c1ccco1)c1ccc2c(c1)OCO2` (stereo not drawn), for which the inhibition was -6.31%.

Take `Cc1nc2nc[nH]n2c(=O)c1C/C=C/c1ccccc1`: the inhibition was -4.98%.

As to `COc1ccc(N/C=C(\C2OC(=O)c3ccccc32)[N+](=O)[O-])cc1` (stereo not drawn), the inhibition was -5.34%.

As to `c1ccc2c(c1)OCC(c1nn3cnnc3s1)O2` (stereo not drawn), the inhibition is 2.86%.

With `COc1cc(/C=N/Nc2nn3cnnc3c3ccccc23)cc(OC)c1OC`, the inhibition was 3.85%.

In the case of `ClC1(Cl)CC1CSc1ncn[nH]1` (stereo not drawn), the inhibition is -4.69%.

On to `S=c1[nH]nc2c3c4c(sc3ncn12)CCCC4`, for which the inhibition was -1.23%.

Regarding `Cc1ccc(-c2noc(CC(c3ccccc3)c3ccccc3)n2)cc1`, the inhibition is 2.35%.

Take `CC(/C=C/C1(O)C(C)CC(=O)CC1(C)C)OC1OC(CO)C(O)C(O)C1O` (stereo not drawn): the inhibition is -6.26%.

Take `Cc1cc2c(C)nc(N/N=C/c3ccccc3)nc2o1`: the inhibition was 3.67%.

Turning to `O=C1CCCCN1CCCC(=O)N1CCCC(Nc2ccc(F)cc2)C1` (stereo not drawn), the inhibition was -1.53%.

Consider `O=c1nc(N/N=C/c2ccco2)cn[nH]1`, for which the inhibition was 8.33%.

Turning to `O=C(COc1ccc([N+](=O)[O-])cc1Cl)Nn1cnnc1`, the inhibition is -1.51%.

Take `O=C(Nc1ccccc1Cl)Nn1cnnc1`: the inhibition is -5.2%.

On to `COc1ccc(OC)c(Nc2nc(-c3ccc(O)c(O)c3)cs2)c1`, for which the inhibition was 4.97%.

For `Cc1cc2nc3c(=O)n(Cc4ccccc4)c(=O)[nH]c3nc2cc1N`, the inhibition is 2.68%.

`Cc1cc(-c2ccc(/C=N/n3cnnc3)o2)c([N+](=O)[O-])cc1C`: the inhibition is 1.38%.

For the molecule `O=C(CC(n1cncn1)C(Cl)(Cl)Cl)c1ccc([N+](=O)[O-])cc1` (stereo not drawn), the inhibition is 1.47%.

For `Cc1ccc(Cl)cc1-c1ccc(/C=N/n2cnnc2)o1`, the inhibition is 3.57%.

Regarding `COc1cc(S(=O)(=O)Nc2ncn[nH]2)ccc1Cl`, the inhibition is 0.28%.

For the molecule `O=[N+]([O-])c1ccc(N2CCN(c3ccc(O)cc3)CC2)c(Cl)c1`, the inhibition was 0.99%.

For `COc1cccc2cc(-c3cc(=O)oc4cc(C)c(O)cc34)oc12`, the inhibition was -0.83%.

For the molecule `CC(=O)N(c1ccc2oc(=O)sc2c1)S(=O)(=O)c1ccc(C)cc1`, the inhibition is -0.05%.

As to `O=S(=O)(c1ccc(NC(=S)NN=C(C2CC2)C2CC2)cc1)N1CCOCC1`, the inhibition is 0.19%.

On to `COc1cc(NC(=S)N2CCCC(C)C2)c(OC)cc1Cl` (stereo not drawn), for which the inhibition was -10.4%.

Take `Cc1ccsc1/C=N/Nc1ccc(Cl)nn1`: the inhibition is 0.84%.

Turning to `COc1ccccc1-c1nnc(SCC(=O)Nc2cc(C)on2)o1`, the inhibition was 8.93%.

For `O=C(N/N=C/c1ccc(O)c(O)c1)C1c2ccccc2Oc2ccccc21`, the inhibition was -5.02%.

With `O=C(CN1CCN(S(=O)(=O)c2cc(Cl)ccc2Cl)CC1)c1ccc(O)c(O)c1`, the inhibition is -1.56%.

As for `O=C(Cn1c[n+](CC(=O)c2ccc([N+](=O)[O-])cc2)cn1)c1ccc([N+](=O)[O-])cc1`, the inhibition is 13.7%.

In the case of `Cc1ccc(NC(=O)c2c(NC(=O)CCC(=O)O)sc3c2CCCCC3)cc1`, the inhibition was 5.04%.

As for `CC/C(C)=N/Nc1nc2sc3c(c2c(=O)[nH]1)CC(C)(C)OC3`, the inhibition is 2.48%.

Turning to `Cn1sc(=O)c2cc(S(=O)(=O)NC3CC3)ccc21`, the inhibition is -0.58%.

For the molecule `CCOc1ccc(-n2c(O)c(/C=N/Nc3nnc(C)c(=O)[nH]3)c3ccccc3c2=O)cc1`, the inhibition is -0.55%.

Consider `Oc1cccc(/C=N/Nc2ccc(Cl)nn2)c1O`, for which the inhibition is 2.12%.

In the case of `Cc1c(CC(=O)N2CCN(C(=O)C3COc4ccccc4O3)CC2)c(=O)oc2c(O)c(O)ccc12` (stereo not drawn), the inhibition was 0.56%.

Regarding `O=C(CSC(=S)N1CCOCC1)c1cc(Br)cc(Br)c1O`, the inhibition is -2.37%.

With `CNC(=O)c1c(NC(NC(=O)c2ccco2)C(=O)c2ccc(Cl)cc2)sc2c1CCCC2` (stereo not drawn), the inhibition was -3.32%.

Take `N#CCC(=O)N/N=C/c1ccc(SCC(=O)Nc2ccccc2)o1`: the inhibition is -1.02%.

In the case of `CC(=O)c1ccc(NC(=O)CCc2nnc3ccc(NCc4ccco4)nn23)cc1`, the inhibition was -4.62%.

Regarding `c1ccc(-c2ccc3c(c2)NC(C2Nc4cc(-c5ccccc5)ccc4O2)O3)cc1` (stereo not drawn), the inhibition is 0.56%.

Regarding `CCN(CC)S(=O)(=O)c1cc([N+](=O)[O-])ccc1NNC(=O)Nc1ccccc1`, the inhibition is 5.14%.

Regarding `COc1cc(Br)cc(/C=N/c2ncn[nH]2)c1O`, the inhibition is -0.48%.

On to `Oc1c(C(c2ccco2)N2CCC3(CC2)OCCO3)sc2ncnn12` (stereo not drawn), for which the inhibition was -2.01%.

Turning to `Cc1onc(-c2ccccc2)c1C(=O)NNC(=S)NC(=O)c1ccc(F)cc1`, the inhibition is 3.64%.

Take `O=C(CSc1ncn[nH]1)Nc1nc(-c2cccc([N+](=O)[O-])c2)cs1`: the inhibition was 1.01%.

For `COc1ccc(/C=N/Nc2nc3ccccc3o2)cc1OC`, the inhibition is -3.54%.

With `Cc1cc([N+](=O)[O-])c(-c2ccc(/C=N/n3cnnc3)o2)cc1Cl`, the inhibition is 5.55%.

As to `O=C(CSc1ncn[nH]1)Nc1nsc(-c2ccccc2)n1`, the inhibition was 1.95%.

As for `NC(=O)c1c(Nc2nc3c(F)cccc3s2)sc2c1CCCC2`, the inhibition was 3.61%.

`CCOC(=O)NNc1cc(C(F)(F)F)ccn1`: the inhibition is 4.25%.

In the case of `Cc1cc(/C=N/Nc2ccc([N+](=O)[O-])cn2)c(C)n1-c1cccc(C(=O)O)c1`, the inhibition was 3.84%.

With `S=c1[nH]c(-c2cccs2)cn1-c1ccccc1`, the inhibition is -4.9%.

For `Cc1nccn1CC(=O)N/N=C/c1ccc(O)c(O)c1`, the inhibition is 5.14%.

Consider `Oc1ccc(-c2csc(Nc3cccnc3)n2)cc1`, for which the inhibition was 6.56%.

For the molecule `O=C(NNC(=O)c1ccco1)Nc1ccccc1`, the inhibition was 2.81%.

On to `CCOCCCNC(=O)c1ccc(CS(=O)(=O)c2cccc(C(F)(F)F)c2)o1`, for which the inhibition is -1.17%.

As to `ONC(=Nc1ccccc1)c1ccccc1Cl`, the inhibition is 1.1%.

For the molecule `CCN1/C(=C/C(=S)Nc2ccccc2)Sc2ccccc21`, the inhibition is 0.64%.

With `OCCN1CCN(C(=S)c2ccc(-c3ccccc3)cc2)CC1`, the inhibition is -0.85%.

Take `CCn1c(CNS(=O)(=O)c2ccc(Cl)cc2)n[nH]c1=S`: the inhibition was 1.4%.

Consider `CC1(C)CC(=O)C/C(=N\NC(=O)c2cccs2)C1`, for which the inhibition was -0.13%.

`Cc1ccnc(-n2sc3ccccc3c2=O)n1`: the inhibition was -1.29%.

Take `Cc1nnc(SCC(=O)Nn2cnnc2)s1`: the inhibition was 1.95%.

As usually defined, the inhibition is the relative decrease from the control value, in per cent.
